Shown are actives, neighbours in structure and some others; about 27% of the full set was active somewhere.
HIV Rev-RRE inh: HIV-1 Rev-RRE binding inhibitors, primary screen, biochemical, FRET, protein-RNA interaction; Rev peptide-RRE RNA binding; inhibition, % at 8 µM; hit rate 0.79% among 97,000; AID 704, 2007;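 active means inhibition above the screen-wide mean plus 3 SD, cut at about 35% in these data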;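 further: 0% = median DMSO wells and 100% = median Neomycin B control wells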
Target sequence (P05866 whole entry, looked up): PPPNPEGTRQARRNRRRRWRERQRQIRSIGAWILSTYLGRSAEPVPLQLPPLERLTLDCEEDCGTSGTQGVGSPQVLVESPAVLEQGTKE
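Assay system: Rev peptide and RRE RNA, both fluorescently labelled; times: 5 min preincubation and 15 min binding, 25 °C; detection: FRET, ex 480 nm, em 540 and 671 nm; read-out basis: % inhibition from 671/540 nm acceptor-to-donor ratio, scaled between controls; benchmarks: DMSO low control, neomycin B high control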
CYP2C9 activ: human CYP2C9 activators, primary screen, biochemical, luminescence; AID 1024, 2008; recombinant CYP2C9, luciferin-H conversion; active compounds read high; factor 1 = untreated enzyme, 0 = blocked; Cytochrome P450 2C9 (Homo sapiens), P11712; hit rate 1.4% among 96,000; activation factor at 5 µM;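 active means activation factor of 2 or more for CYP2C9 at a 5 µM dose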;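 further: 0 = sulfaphenazole-blocked wells and 1 = vehicle-only wells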
CYP2C19 act: human CYP2C19 activators, primary screen, biochemical, luminescence. AID 1025, 2008. 96,000 tested, under 10 active. recombinant CYP2C19, luciferin-H EGE luminescence; active compounds read high; 0 = fully inhibited enzyme, 1 = untreated enzyme. activation factor at 5 µM;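 active means activation factor of at least 2 at 5 µM in the primary screen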;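 further: 0 = wells with 2.5 mM tranylcypromine and 1 = vehicle-only wells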
CYP2C19 inh: blockers of cytochrome P450 2C19 activity – biochemical, luminescence, ADME assay, primary screen. P33261. CYP2C19 Supersomes, luciferin-H EGE luminescence, 30 min. inhibition, % at 5 µM. hit rate 21% among 96,000. AID 778, 2007;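 active means CYP2C19 inhibition above a set limit at 5 µM in the primary screen, cut at about 50% in these data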;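 further: plate controls were negative control wells for no effect and 2.5 mM tranylcypromine positive control for full effect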
CYP2C9 inh: blockers of cytochrome P450 2C9 activity – biochemical, luminescence, ADME assay, primary screen. P11712. CYP2C9 Supersomes, luciferin-H conversion. inhibition, % at 5 µM. hit rate 20% among 96,000. AID 777, 2007;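 active means blocking of liver enzyme CYP2C9 beyond about 50% at 5 µM, limit read from the data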
Cav3 T inh: Cav3.2 calcium influx blockers – cell-based, Fluo-4 calcium fluorescence, FDSS, MLSMR library, primary screen; Voltage-dependent T-type calcium channel subunit alpha-1H (Homo sapiens), O95180; Cav3.2-expressing cells; active compounds read low; B-score at 10 µM; hit rate 4% among 100,000; AID 449739, 2010;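 active means single-dose well whose peak fluorescence ratio is a statistical outlier from its plate by either plate-standardised score or position-corrected B-score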
* marks the source's active call; other numbers are inactive results; · = not tested or not shown.

SMILES	HIV Rev-RRE inh	CYP2C9 activ	CYP2C19 act	CYP2C19 inh	CYP2C9 inh	Cav3 T inh
Cc1ccccc1CN(c1ccc(C(=O)N2CCc3ccccc3C2)cc1)S(C)(=O)=O	0	0.4	0.5	55*	63*	-2.8
Cc1cccc(NC2(C(F)(F)F)N=C3SCCN3C2=O)n1 (configuration not stated)	1	0.9	1.1	-10	10	0.36
O=C(Cn1nnc(-c2ccccc2F)n1)Nc1cccc2ncccc12	1	0.7	0.4	63*	29	-0.015
CN(C1CCCCC1)S(=O)(=O)c1ccc(Cl)c(C(=O)O)c1	·	0.9	0.9	5	7	0.32
CCC(=O)N(CCC(Cc1ccccc1)c1ccc2c(c1)OCO2)Cc1ccccc1F (configuration not stated)	2	0	0	96*	96*	·
CCc1ccc(NC(=O)N(Cc2cccnc2)Cc2ccco2)cc1	3	0.1	0	98*	87*	0.011
CCCCc1c(C)nn(-c2nnc3c4ccccc4n(C)c3n2)c1C	8	0.9	0.9	12	14	·
Cc1ccccc1N(CC(=O)N/N=C/c1cc(C)n(-c2ccccc2C)c1C)S(C)(=O)=O	-2	0.4	0.9	10	58*	-9.8*
COCCCn1c(N)c(-c2nc3ccccc3n2C)c2nc3ccccc3nc21	58*	0.3	0.3	70*	66*	-2.2
O=C(CSc1nnc(-c2ccccc2)o1)OCc1ccccc1	5	1	1	3	4	0.22
O=C(CCCSc1nc2ccccc2s1)NCc1ccco1	-1	1.2	0.2	76*	-24	-1.3
CC(=O)CC(=O)Nc1ccn(-c2ccccc2)n1	2	1	1	1	0	0.47
CCOc1ccc(N(C(C)C(=O)Nc2ccc(OC)cc2)S(C)(=O)=O)cc1 (configuration not stated)	8	0.3	0.3	74*	72*	-0.19
CN(C)c1nc2c(c(=O)[nH]c(=O)n2C)n1Cc1ccccc1Br	-1	0.8	0.6	44	20	0.65
Cc1c(NC(=O)N(C)C)c(=O)n(-c2ccccc2)n1C	5	·	·	·	·	0.76
Cc1ccc(CNC(=O)C(C)OC(=O)c2ccco2)cc1 (configuration not stated)	·	0.4	0.3	72*	55*	0.38
CCCNC(=O)c1cccc(C(F)(F)F)c1	-4	1	0.9	10	-1	0.41
CCC(NC(=O)NCc1ccc2c(c1)OCO2)(C(F)(F)F)C(F)(F)F	16	0.5	0.1	86*	52*	0.48
CC(N)C12CC3CC(C1)CC(C(C)N)(C3)C2 (configuration not stated)	5	1.2	1.2	-23	-20	0.64
Cc1ccc(NC(=S)NCc2ccc3c(c2)OCO3)c(C)c1	-7	0.7	0.1	90*	29	-1.3
C=C(Br)Cn1c(CC)nc2ccccc21	5	1	1	2	-4	0.23
Cn1ncc(C#N)c1NC(=O)C1CC(c2ccc(Cl)cc2)=NO1 (configuration not stated)	-1	0.7	0.3	72*	31	1.1
Cc1nnc(SCc2cn3ccsc3n2)n(N)c1=O	8	0.9	1.1	-13	9	-0.046
CCOC(=O)N1CCC(=C2c3ccc(Cl)cc3CCc3cccnc32)CC1	·	·	·	·	·	-4.7*
OC(CSc1c(Cl)cccc1Cl)CN1CCN(c2ccc(F)cc2)CC1 (configuration not stated)	6	1.2	0.6	36	-16	-2.3
CC(=O)c1cccc(NC(=O)c2ccc(N(Cc3ccccc3C)S(C)(=O)=O)cc2)c1	17	·	·	·	·	-2.6

Source: PubChem BioAssay (several laboratories)
